As a reminder, the Emax is the maximal effect, on the per cent scale that the assay sets. In general, EC50 refers to the concentration that produces a half-maximal response.

Molecules are shown by their SMILES. Active and inactive are the calls of the source. The rule behind the calls is not given here.

The values that follow come from ChEMBL document CHEMBL4325822, “Discovery of a tetrazolyl β-carboline with in vitro and in vivo osteoprotective activity under estrogen-deficient conditions” (Medchemcomm, 2018).

The test system of data set [1] is Calvarial osteoblast. Description: Induction of osteoblast differentiation in Sprague-Dawley rat calvarial osteoblasts assessed as alkaline phosphatase activity at 0.000001 to 1 uM after 48 hrs using PNPP as substrate by spectrophotometric method relative to control. It counts as functional, cell-based. The method, boiled down: (§1)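 Calvarial osteoblasts at 2 × 10³ cells/well. Treated 48 h with varied concentrations in differentiation medium (5% charcoal-treated FBS, 10 mM β-glycerophosphate, 50 µg·mL⁻¹ ascorbic acid). Total ALP read with PNPP substrate at 405 nm. Cell-free wells check for compound interference with substrate or absorbance.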

Data set [2] is described as follows: Induction of osteoblast differentiation in Sprague-Dawley rat calvarial osteoblasts assessed as alkaline phosphatase activity after 48 hrs using PNPP as substrate by spectrophotometric method. It counts as functional, cell-based. The method, boiled down: as §1
Data set [3] is described as follows: Induction of osteoblast differentiation in Sprague-Dawley rat calvarial osteoblasts assessed as alkaline phosphatase activity at 100 pM after 48 hrs using PNPP as substrate by spectrophotometric method relative to control. Format: functional. The essentials: as §1
Data set [4] relates to Calvarial osteoblast. As to the kind of experiment: Induction of osteoblast differentiation in Sprague-Dawley rat calvarial osteoblasts assessed as alkaline phosphatase activity at 10 nM after 48 hrs using PNPP as substrate by spectrophotometric method relative to control. It counts as functional. The method, boiled down: as §1
For data set [5], the system named is Calvarial osteoblast. Description: Cytotoxicity against Sprague-Dawley rat calvarial osteoblasts assessed as reduction in cell viability at 0.000001 to 1 uM after 48 hrs by MTT assay. It counts as cell-based. The essentials: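 Osteoblasts came from pooled calvaria of 1-2-day-old Sprague-Dawley pups, isolated by sequential dispase/collagenase digestion. Cells were exposed to compound at 1 pM to 1 µM for 48 h, and viability was measured by MTT.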
On the technique in general: Formazan colour is commonly taken as a measure of viable cells.

The subject of data set [6] is Calvarial osteoblast. Description: Increase in BMP2 protein expression in Sprague-Dawley rat calvarial osteoblasts at 100 pM after 48 hrs by Western blot analysis. Format: functional, cell-based. The essentials: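 Rat calvarial osteoblasts at 60-70% confluence were treated 48 h. Whole-cell lysates were blotted, blocked in 5% milk, and probed with primary antibody overnight at 4 °C, then with HRP secondary and ECL detection. Densitometry was normalized to β-actin; fold change versus untreated cells, three independent experiments, mean ± SEM.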
(Immunoblotting shows a protein as a band on a membrane.)

In data set [7] the test system is Calvarial osteoblast. Description: Osteogenic activity in Sprague-Dawley rat calvarial osteoblasts assessed as mineralized nodule formation at 100 pM after 21 days by alizarin red-S staining based colorimetric method. It counts as functional. The method, boiled down:
(§2)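 Osteoblasts at 10,000–15,000 cells/cm² in duplicate plates, 21 days in differentiation medium, medium changed every 48 h. Cells fixed in 4% PFA, stained with alizarin red-S (40 mM, pH 4.5, 30 min) and photographed. Stain extracted with 10% acetic acid, pH brought to 4.5 with ammonium hydroxide, read at 405 nm, normalized to cell number.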

Data set [8] relates to Calvarial osteoblast. As to the kind of experiment: Increase in OCN protein expression in Sprague-Dawley rat calvarial osteoblasts at 100 pM after 48 hrs by Western blot analysis. It counts as functional, cell-based. The method, boiled down:
(§3)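 Rat calvarial osteoblasts (pooled 1–2-day pups, collagenase/dispase digests) at 60–70% confluence treated 48 h. Whole-cell lysates immunoblotted with primary antibody overnight at 4 °C, then HRP secondary, with ECL detection. Densitometry gives fold change normalized to β-actin versus untreated cells. Mean ± SEM of three independent experiments.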

The nature of data set [9]: Increase in OCN mRNA expression in Sprague-Dawley rat calvarial osteoblasts at 100 pM by RT-PCR method relative to control. It counts as functional, Calvarial osteoblast. The method, boiled down:
(§4)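 Primary calvarial osteoblasts were lysed in TRIzol after treatment, and total RNA was extracted. Transcripts were quantified by real-time PCR using the comparative CT (ΔΔCT) method.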

Data set [10] can be described thus: Increase in Runx2 mRNA expression in Sprague-Dawley rat calvarial osteoblasts at 100 pM by RT-PCR method relative to control. It counts as functional, Calvarial osteoblast.
Data set [11] is described as follows: Increase in BMP2 mRNA expression in Sprague-Dawley rat calvarial osteoblasts at 100 pM by RT-PCR method relative to control. Format: functional, Calvarial osteoblast. The method, boiled down: as §4
The test system of data set [12] is Calvarial osteoblast. Description: Increase in Runx2 protein expression in Sprague-Dawley rat calvarial osteoblasts at 100 pM after 48 hrs by Western blot analysis. Format: functional, cell-based. The essentials:
as §3

Data set [13] relates to Calvarial osteoblast. Description: Osteogenic activity in Sprague-Dawley rat calvarial osteoblasts assessed as mineralized nodule formation at 100 pM after 21 days by alizarin red-S staining based light microscopic method. It counts as functional, cell-based. The essentials:
as §2

Where [14] appears, read: Rattus norvegicus, Sprague-Dawley, Calvarial osteoblast, 48 h, read-out: EC50.

In the case of `CCOC(=O)c1cc2c([nH]c3ccccc32)c(C(NC(C)(C)C)c2nnnn2C(C)(C)C)n1` (stereo not drawn), the Emax result in the data set with Calvarial osteoblast [1] was “inactive”. For the same compound, the concentration for a half-maximal effect (EC50) entry in [2] (calvarial osteoblast) is reported as “Not Active”.

Consider `COC(=O)c1cc2c([nH]c3ccccc32)c(C(NCc2ccc(C)cc2)c2nnnn2C(C)(C)C)n1` (stereo not drawn), for which the Emax result with Calvarial osteoblast [1] is “inactive”. Besides, the EC50 entry in data set [2] (calvarial osteoblast) is recorded as “Not Active”.

For `COC(=O)CNC(c1nc(C(=O)OC)cc2c1[nH]c1ccccc12)c1nnnn1C(C)(C)C` (stereo not drawn), in the data set on Calvarial osteoblast [1], the Emax entry is “inactive”. Besides, the EC50 entry in data set [2] (calvarial osteoblast) was “Not Active”.

Consider `CCOC(=O)c1cc2c([nH]c3ccccc32)c(C(c2nnnn2C(C)(C)C)N2CCN(Cc3ccc4c(c3)OCO4)CC2)n1` (stereo not drawn), for which, in the data set with Calvarial osteoblast [1], the Emax entry was “inactive”. In addition, the half-maximal effective concentration (EC50) result in data set [2] (calvarial osteoblast) is listed as “Not Active”.

As to `CCOC(=O)c1cc2c([nH]c3ccccc32)c(C(c2nnnn2C(C)(C)C)N2CCN(c3ccc(F)cc3)CC2)n1` (stereo not drawn), in the data set on Calvarial osteoblast [1], the Emax entry was “inactive”. Also, the EC50 entry in data set [2] (calvarial osteoblast) is reported as “Not Active”.

In the case of `COC(=O)c1cc2c([nH]c3ccccc32)c(C(NCc2ccccc2)c2nnnn2C(C)(C)C)n1` (stereo not drawn), the Emax at 0.0001 µM in data set [3] was determined as 29%. Also, the EC50 in data set [2] (setting [14]) was found to be 468 nM.

`CCN1CCN(C(c2nc(C(=O)OC)cc3c2[nH]c2ccccc23)c2nnnn2C(C)(C)C)CC1` (stereo not drawn): the Emax entry in the data set on Calvarial osteoblast [4] is “inactive”. The EC50 result in [2] (calvarial osteoblast) was “Not Active”.

With `COC(=O)c1cc2c([nH]c3ccccc32)c(C(NC(C)(C)C)c2nnnn2C(C)(C)C)n1` (stereo not drawn), in the data set on Calvarial osteoblast [1], the Emax result was “inactive”. Also, the EC50 entry in data set [2] (calvarial osteoblast) is “Not Active”.

Take `CCOC(=O)c1cc2c([nH]c3ccccc32)c(C=O)n1`: the Activity entry is “Non-Toxic” in the data set with Calvarial osteoblast [5] and 20% in the data set with Calvarial osteoblast [7]. Also, the maximum response (Emax) at 0.0001 µM in [3] turned out to be 65%. The outcome in the data set on Calvarial osteoblast [6], in the data set on Calvarial osteoblast [8] and in the data set with Calvarial osteoblast [12] was Active. In addition, the “fold change (FC)” value in [9], in data set [10] and in data set [11] was 1.8 - 4.6 each time. Besides, in data set [2] (setting [14]), the 50% effective concentration (EC50) stood at 613 nM.

In the case of `COC(=O)c1cc2c([nH]c3ccccc32)c(C(NCc2ccc(Cl)c(Cl)c2)c2nnnn2C(C)(C)C)n1` (stereo not drawn), in the data set on Calvarial osteoblast [1], the Emax result was “inactive”. In addition, the EC50 result in [2] (calvarial osteoblast) was “Not Active”.

For `CCOC(=O)c1cc2c([nH]c3ccccc32)c(C(c2nnnn2C(C)(C)C)N2CCN(C(=O)c3ccco3)CC2)n1` (stereo not drawn), in the data set with Calvarial osteoblast [1], the Emax entry is “inactive”. Moreover, in [2] (calvarial osteoblast), the EC50 result is given as “Not Active”.

`CCOC(=O)c1cc2c([nH]c3ccccc32)c(C(c2nnnn2C(C)(C)C)N2CCOCC2)n1` (stereo not drawn): in the data set on Calvarial osteoblast [1], the Emax result is “inactive”. Moreover, the concentration giving a half-maximal response (EC50) result in data set [2] (calvarial osteoblast) is given as “Not Active”.

On to `COC(=O)c1cc2c([nH]c3ccccc32)c(C(c2nnnn2C(C)(C)C)N2CCN(c3ncccn3)CC2)n1` (stereo not drawn), for which the Activity entry in the data set on Calvarial osteoblast [5] is reported as “Non-Toxic”; in the data set with Calvarial osteoblast [7] it was 48%. Moreover, the maximal response (Emax) at 0.0001 µM in [3] came to 80%. Further, the outcome in the data set on Calvarial osteoblast [6], in the data set with Calvarial osteoblast [13], with Calvarial osteoblast [8] and with Calvarial osteoblast [12] was Active. Moreover, the “fold change (FC)” value in data set [9], in data set [10] and in data set [11] was 1.8 - 4.6 each time. The 50% effective concentration (EC50) in data set [2] (setting [14]) was determined as 3270 nM.
